Molecular target: T1, DNA repair nuclease/redox regulator APEX1 (Homo sapiens, UniProt P27695)
Assay: Inhibition of human recombinant APE1 at 57 uM after 15 mins by fluorescence based HTS assay
Procedure, shortened: (§1)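 APE1 inhibition was measured in the fluorescence-based qHTS format at up to 57 µM. IC50 is the average of three separate experiments.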

T1 sequence (P27695 whole entry): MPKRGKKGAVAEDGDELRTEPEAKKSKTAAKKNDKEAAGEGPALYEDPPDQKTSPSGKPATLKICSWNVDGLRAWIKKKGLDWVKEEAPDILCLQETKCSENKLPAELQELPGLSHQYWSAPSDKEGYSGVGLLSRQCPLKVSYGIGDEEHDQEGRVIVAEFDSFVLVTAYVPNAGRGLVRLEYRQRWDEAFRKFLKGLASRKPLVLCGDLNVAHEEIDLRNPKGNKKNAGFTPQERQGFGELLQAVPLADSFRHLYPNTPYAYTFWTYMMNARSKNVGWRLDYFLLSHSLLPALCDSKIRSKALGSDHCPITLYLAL

inhibition [%]	Structure (SMILES)
34	CC(=O)Nc1sc2c(c1-c1cccs1)CCNC2
45	CC(=O)Nc1sc2c(c1-c1ncco1)CCNC2
30	CC(=O)Nc1sc2c(c1Br)CCNC2
31	CC(=O)Nc1sc2c(c1-c1nc3ccccc3s1)CNCC2
55	O=C(Nc1sc2c(c1-c1nc3ccccc3s1)CCNC2)C1CCCC1
41	CC(=O)Nc1sc2c(c1-c1ccco1)CCNC2
41	CC(=O)Nc1sc2c(c1-c1nc3ccccc3s1)CCOC2
66	CC(=O)Nc1sc2c(c1-c1cc3ccccc3o1)CCNC2
42	CC(=O)Nc1sc2c(c1-c1ccccc1)CCNC2
55	CC(=O)Nc1sc2c(c1-c1nccs1)CCNC2
29	CC(=O)Nc1sc2c(c1C(=O)O)CCNC2
56	CC(=O)Nc1sc2c(c1-c1nc3ccccc3s1)CCSC2
23	CC(=O)Nc1sc2c(c1-c1cc3ccccc3s1)CCNC2

Further lines, the molecule ahead of its results:

Structure (SMILES)	inhibition [%]
CC(=O)Nc1sc2c(c1C#N)CCN(C(C)C)C2	31
CC(=O)Nc1sc2c(c1-c1nc3ccccc3s1)CCS(=O)(=O)C2	29
CC(=O)Nc1cc2c(s1)CNCC2	47
C#CCCC(=O)Nc1sc2c(c1-c1nc3ccccc3s1)CCN(C(C)C)C2	57
CC(=O)Nc1sc2c(c1-c1nc3ccccc3s1)CCN(C(C)=O)C2	59
CC(C)N1CCc2c(sc(NC(=O)c3ccccc3)c2-c2nc3ccccc3s2)C1	57
CC(=O)Nc1sc2c(c1-c1nc3ccccc3s1)CCN(Cc1ccccc1)C2	41
CC(C)N1CCc2c(sc(NC(=O)Cc3ccccc3)c2-c2nc3ccccc3s2)C1	53
CC(C)N1CCc2c(sc(N)c2-c2nc3ccccc3s2)C1	40
O=C(O)c1cc2cccc([N+](=O)[O-])c2[nH]1	40

Molecular target: T1, DNA repair nuclease/redox regulator APEX1
Assay: Inhibition of human recombinant APE1 after 15 mins by fluorescence based HTS assay
Procedure, shortened: as §1

IC50 [µM]	Structure (SMILES)
> 57	CC(C)(C)C(=O)Nc1sc2c(c1-c1nc3ccccc3s1)CCNC2
6	O=C(Nc1sc2c(c1-c1nc3ccccc3s1)CCNC2)C1CC1
> 57	CC(=O)Nc1sc2c(c1-c1cc3ccccc3[nH]1)CCNC2
> 57	COC(=O)c1sc2c(c1-c1nc3ccccc3s1)CCNC2
> 57	O=C(O)c1sc2c(c1-c1nc3ccccc3s1)CCNC2
> 57	O=C(CCc1ccccc1)Nc1sc2c(c1-c1nc3ccccc3s1)CCNC2
12	C#CCCC(=O)Nc1sc2c(c1-c1nc3ccccc3s1)CCNC2
11.1	COC(=O)Nc1sc2c(c1-c1nc3ccccc3s1)CCNC2
> 57	CC(=O)Nc1sc2c(c1-c1csc3ccccc13)CCNC2
17.6	O=C(Nc1sc2c(c1-c1nc3ccccc3s1)CCNC2)C(F)(F)F
> 57	CC(=O)Nc1sc2c(c1-c1cccc3ccccc13)CCNC2

Second part, the molecule before the results:

Structure (SMILES)	IC50 [µM]
Cc1nnc(-c2sc3c(c2-c2nc4ccccc4s2)CCNC3)o1	> 57
CC(=O)Nc1sc2c(c1-c1nc3ccccc3s1)CCN(C(=O)OC(C)(C)C)C2	> 57
Cc1noc(-c2sc3c(c2-c2nc4ccccc4s2)CCNC3)n1	> 57
c1ccc2sc(-c3csc4c3CCNC4)nc2c1	25.2
Cc1nnc(Nc2sc3c(c2-c2nc4ccccc4s2)CCNC3)o1	19
CCCCC(=O)Nc1sc2c(c1-c1nc3ccccc3s1)CCN(C(C)C)C2	9.1
CC(=O)Nc1sc2cnccc2c1-c1nc2ccccc2s1	> 57
Cc1noc(Nc2sc3c(c2-c2nc4ccccc4s2)CCNC3)n1	18.2
CC(C)N1CCc2c(sc(NC(=O)C3CCCCC3)c2-c2nc3ccccc3s2)C1	8.3
CC(C)N1CCc2c(sc(NC(=O)C(F)F)c2-c2nc3ccccc3s2)C1	5.3
